Experimental data: ChEMBL document CHEMBL4321862, “Application of Bivalent Bioisostere Concept on Design and Discovery of Potent Opioid Receptor Modulators” (J Med Chem, 2019)
The source made the active and inactive calls.

What was measured:
Mu-type opioid receptor [1] = molecular target: T1, Mu-type opioid receptor (Mus musculus, UniProt P42866); experiment: Antagonist activity at mouse mu opioid receptor expressed in CHO cells cotransfected with Galphaqi5 assessed as inhibition of DAMGO-induced increase in intracellular calcium concentration preincubated for 60 mins in Fluo4AM solution followed by compound addition and further incubated for 15 mins followed by DAMGO stimulation by Fluo4AM dye based assay; format: functional, cell-based
Method in brief: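 Gαqi5-transfected mMOR-CHO cells loaded 60 min with Fluo-4 AM/probenecid. Triplicate per concentration, at least three repeats, mean ± SEM. Naltrexone as control. IC50 by non-linear regression.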

Mus musculus [2] = experiment: Inhibition of opioid-withdrawal symptom in morphine-pelleted Swiss Webster mouse assessed as reduction in paw tremors at 8 mg/kg, sc observed after 20 mins; format: functional, organism-based
Method in brief: (§1)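 Male Swiss Webster mice, n = 5, implanted with 75 mg morphine pellet at base of neck. After 72 h, 30 min habituation in observation chamber, then test compound s.c. Wet-dog shakes, escape jumps and paw tremors counted over 20 min.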

Mus musculus [3] = experiment: Inhibition of morphine-induced antinociceptive activity in Swiss Webster mouse assessed as decrease in latency to tail withdrawal at 10 mg/kg, sc administered 5 mins before morphine stimulation observed for 20 mins by warm water tail withdrawal assay; format: functional, organism-based
Method in brief: (§2)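 Male Swiss Webster mice, n ≥ 5, baseline latency 2–4 s. Test compound given s.c. 5 min before morphine 10 mg/kg. Tail immersion at 56 ± 0.1 °C 20 min after morphine, 10 s cutoff, %MPE per mouse.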

Mus musculus [4] = experiment: Inhibition of opioid-withdrawal symptom in morphine-pelleted Swiss Webster mouse assessed as reduction in wet dog shakes at 8 mg/kg, sc observed after 20 mins; format: functional, organism-based; method in brief: as §1
Mus musculus [5] = experiment: Inhibition of opioid-withdrawal symptom in morphine-pelleted Swiss Webster mouse assessed as reduction in paw tremors at 1 mg/kg, sc observed after 20 mins; format: functional, organism-based; method in brief: as §1
[6] = Selectivity index, ratio of Ki for mouse kappa opioid receptor expressed in CHO cells to Ki for mouse mu opioid receptor expressed in CHO cells
[7] = molecular target: Kappa-type opioid receptor (Mus musculus, UniProt P33534); experiment: Displacement of [3H]-[…] from mouse kappa opioid receptor expressed in CHO cells incubated for […] by competitive radioligand binding assay; format: cell-based
Mus musculus [8] = experiment: Inhibition of opioid-withdrawal symptom in morphine-pelleted Swiss Webster mouse assessed as reduction in escape jumps at 1 mg/kg, sc observed after 20 mins; format: functional, organism-based; method in brief: as §1
[9] = Selectivity index, ratio of Ki for human delta opioid receptor expressed in CHO cells to Ki for mouse mu opioid receptor expressed in CHO cells
Mus musculus [10] = experiment: Inhibition of opioid-withdrawal symptom in morphine-pelleted Swiss Webster mouse assessed as reduction in escape jumps at 8 mg/kg, sc observed after 20 mins; format: functional, organism-based; method in brief: as §1
Mus musculus [11] = experiment: Inhibition of morphine-induced antinociceptive activity in subcutaneously dosed Swiss Webster mouse assessed as decrease in latency to tail withdrawal administered 5 mins before morphine stimulation observed for 20 mins by warm water tail withdrawal assay; format: functional; method in brief: as §2
Mu-type opioid receptor [12] = molecular target: T1, Mu-type opioid receptor; experiment: Displacement of [3H]-Naloxone from mouse mu opioid receptor expressed in CHO cells incubated for […] by competitive radioligand binding assay; format: cell-based
[13] = molecular target: Delta-type opioid receptor (Homo sapiens, UniProt P41143); experiment: Displacement of [3H]-[…] from human delta opioid receptor expressed in CHO cells incubated for […] by competitive radioligand binding assay; format: cell-based
Mus musculus [14] = experiment: Inhibition of opioid-withdrawal symptom in morphine-pelleted Swiss Webster mouse assessed as reduction in wet dog shakes at 1 mg/kg, sc observed after 20 mins; format: functional, organism-based; method in brief: as §1
Mu-type opioid receptor [15] = molecular target: T1, Mu-type opioid receptor; experiment: Agonist activity at recombinant mouse mu opioid receptor expressed in CHO cell membrane assessed as [35]-GTPgammaS binding incubated for […] by scintillation counting method
Mu-type opioid receptor [16] = molecular target: T1, Mu-type opioid receptor; experiment: (§3) Agonist activity at mouse mu opioid receptor expressed in CHO cells assessed as inhibition of forskolin-induced cAMP formation incubated for 8 min followed by forskolin stimulation by ELISA; format: functional, cell-based
[17] = molecular target: Delta-type opioid receptor (Mus musculus, UniProt P32300); experiment: Displacement of [3H]-diprenorphine from mouse delta opioid receptor expressed in CHO cells incubated for […] by competitive radioligand binding assay; format: cell-based
[18] = molecular target: Mu-type opioid receptor (Mus musculus) (UniProt P42866); experiment: Agonist activity at recombinant mouse mu opioid receptor expressed in CHO cell membrane assessed as [35]-GTPgammaS binding incubated for […] by scintillation counting method relative to DAMGO
[19] = molecular target: Mu-type opioid receptor (Mus musculus) (UniProt P42866); experiment: Agonist activity at mouse mu opioid receptor expressed in CHO cells cotransfected with Galphaqi5 assessed as intracellular calcium level preincubated for 60 mins in Fluo4AM solution followed by compound addition by Fluo4AM dye based assay; format: functional, cell-based
[20] = Toxicity in placebo-pelleted Swiss Webster mouse assessed as paw tremors at 20 mg/kg, sc observed after 20 mins; format: organism-based; conditions: in vivo
Method in brief: (§4)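 Male Swiss Webster mice, n = 5, placebo-pelleted. Tested 72 h after implantation, following 30 min chamber habituation. Compound given s.c.; wet-dog shakes, escape jumps and paw tremors counted over 20 min.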

[21] = Toxicity in placebo-pelleted Swiss Webster mouse assessed as escape jumps at 20 mg/kg, sc observed after 20 mins; format: organism-based; conditions: in vivo; method in brief: as §4
Mus musculus [22] = experiment: Inhibition of opioid-withdrawal symptom in morphine-pelleted Swiss Webster mouse assessed as reduction in escape jumps at 50 mg/kg, sc observed after 20 mins; format: functional, organism-based; method in brief: as §1
Mus musculus [23] = experiment: Inhibition of opioid-withdrawal symptom in morphine-pelleted Swiss Webster mouse assessed as reduction in paw tremors at 50 mg/kg, sc observed after 20 mins; format: functional, organism-based; method in brief: as §1
[24] = molecular target: Mu-type opioid receptor (Mus musculus) (UniProt P42866); experiment: as §3; format: functional, cell-based
Method in brief: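 mMOR-CHO cells grown to confluency, pre-incubated 30 min at 37°C with 1 mM IBMX, 200 μM Ro 20-1724, bovine serum albumin and 20 mM HEPES (pH 7.2-7.5). Ligand then added with 10 μM forskolin for 8 min at 37°C. Media removed, cells rinsed with PBS, cAMP measured by ELISA. DMEM/F12 used as solvent throughout.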

[25] = Toxicity in placebo-pelleted Swiss Webster mouse assessed as wet dog shakes at 20 mg/kg, sc observed after 20 mins; format: organism-based; conditions: in vivo; method in brief: as §4
Mus musculus [26] = experiment: Inhibition of opioid-withdrawal symptom in morphine-pelleted Swiss Webster mouse assessed as reduction in wet dog shakes at 50 mg/kg, sc observed after 20 mins; format: functional, organism-based; method in brief: as §1

| SMILES | IC50 (Mu-type opioid receptor [1]) | inhibition (Mus musculus [3]) | inhibition (Mus musculus [5]) | Ratio Ki [6] | Ki [7] | inhibition (Mus musculus [8]) | Ratio Ki [9] | AD50 (Mus musculus [11]) | Ki (Mu-type opioid receptor [12]) | Ki [13] | inhibition (Mus musculus [14]) | EC50 (Mu-type opioid receptor [15]) | Emax [18] | Activity [19] | Emax [24] | also measured |
| --- | --- | --- | --- | --- | --- | --- | --- | --- | --- | --- | --- | --- | --- | --- | --- | --- |
| Cl.O=C(N[C@H]1CC[C@@]2(O)[C@H]3Cc4ccc(O)c5c4[C@@]2(CCN3CC2CC2)[C@H]1O5)c1cccc2ccsc12 | 566 nM | Active | Active | 8.5 | 2.65 nM | Active | 26.9 | 0.29 mg/kg | 0.31 nM | 8.35 nM | Active | 6.21 nM | – | – | – | inhibition (Mus musculus [2]): Active; inhibition (Mus musculus [4]): Active; inhibition (Mus musculus [10]): Active; EC50 (Mu-type opioid receptor [16]; cho): Not Active |
| Cl.O=C(N[C@H]1CC[C@@]2(O)[C@H]3Cc4ccc(O)c5c4[C@@]2(CCN3CC2CC2)[C@H]1O5)c1cccc2cc[nH]c12 | – | – | – | – | – | – | – | 2.07 mg/kg | – | – | – | – | 19.1% | – | – | Ki [17]: 13.7 nM |
| Cl.O=C(N[C@@H]1CC[C@@]2(O)[C@H]3Cc4ccc(O)c5c4[C@@]2(CCN3CC2CC2)[C@H]1O5)c1cccc2ccoc12 | – | Active | Active | – | 0.81 nM | Active | – | 0.18 mg/kg | – | – | Active | – | 27.3% | inactive | 35.7% | Activity [20]: Non-Toxic; Activity [21]: Non-Toxic; inhibition (Mus musculus [22]): Active; inhibition (Mus musculus [23]): Active; Activity [25]: Non-Toxic; inhibition (Mus musculus [26]): Active |
| Cl.O=C(N[C@H]1CC[C@@]2(O)[C@H]3Cc4ccc(O)c5c4[C@@]2(CCN3CC2CC2)[C@H]1O5)c1cccc2occc12 | 50.7 nM | Active | Active | 19.2 | 4.98 nM | Active | 65 | 0.29 mg/kg | 0.26 nM | 16.9 nM | Active | 0.77 nM | 10% | inactive | 18.9% | EC50 (Mu-type opioid receptor [16]; read-out: EC50): 80 nM |
